# High-throughput results as filed in PubChem.
# In the library only some 1.9% were active in any assay of this set; here they are far more common.
# LEDGF integ inh: blocks HIV-1 LEDGF/p75-dependent DNA integration; TR-FRET IN-LEDGF/p75 DNA integration, Eu/Cy5; inhibition, % at 3.7 µM; 0.64% of 370,000 active;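 active = inhibition above the screen-wide mean plus 3 SD, cut at about 13% in these data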;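 note: signal is the Cy5 over europium emission ratio at 671 and 618 nm; 0% = plate median of compound wells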
# Casp6 inh: caspase-6 (human) enzyme inhibition; P55212; purified caspase-6, Z-VEID-R110 cleavage fluorescence; inhibition, % at 12.5 µM; 0.53% of 350,000 active;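 active = mean inhibition across replicates at least about 35%, with every replicate also reaching that limit, limit read from the data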;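 note: 0% = median of neutral control wells and 100% = no fluorescence left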
# UHRF1 MBD2 ctr: blocks human UHRF1 binding to methylated DNA; inhibition, % at 4.4 µM; 0.75% of 370,000 active; UHRF1 binding to methylated oligo, TR-FRET; Q96T88; in the data active = inhibition above about 21%;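 note: UHRF1 SRA domain binding a hemimethylated CpG hairpin DNA probe; 0% = median of test compound wells and 100% = reference inhibitor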
# TDP2 absorb: blocks human TDP2 phosphodiesterase activity; inhibition, % at 12.8 µM; recombinant TDP2, T5PNP hydrolysis, p-nitrophenol absorbance 415 nm; AID 720702; O95551; 0.34% of 370,000 active;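 active = inhibition above the mean of all tested compounds plus 3 SD, set per campaign, cut at about 25% in these data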;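 note: 0% = DMSO with enzyme and 100% = buffer with substrate but no TDP2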
# Target sequence (O95551 whole entry, looked up): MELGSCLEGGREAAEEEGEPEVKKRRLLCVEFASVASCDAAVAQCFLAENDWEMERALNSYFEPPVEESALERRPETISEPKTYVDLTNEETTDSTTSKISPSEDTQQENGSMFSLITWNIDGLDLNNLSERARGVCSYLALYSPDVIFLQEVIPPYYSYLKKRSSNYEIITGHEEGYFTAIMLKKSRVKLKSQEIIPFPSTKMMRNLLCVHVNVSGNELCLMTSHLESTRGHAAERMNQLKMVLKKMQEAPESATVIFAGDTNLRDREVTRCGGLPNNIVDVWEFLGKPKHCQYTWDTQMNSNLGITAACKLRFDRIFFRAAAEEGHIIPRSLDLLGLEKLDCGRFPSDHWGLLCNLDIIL
#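 Test system: Human TDP2 enzyme | Reagent: 5 mM T5PNP | Compound dosing: 12.8 µM single point, 1% DMSO | Incubation: Enzyme reaction with compound for 2 h at 37 °C | Technique: p-Nitrophenol epi absorbance | Read-out: % inhibition relative to enzyme-containing and enzyme-free wells | Benchmarks: High control without enzyme, low control DMSO plus TDP2 | Replicates: Singlicate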
# MBD2 DNA inh: inhibitors of human MBD2 binding to methylated oligonucleotide; TR-FRET; Q9UBB5; inhibition, % at 4.4 µM; 0.31% of 370,000 active; in the data active = inhibition above about 13%
# NSD2 HMT inh: inhibitors of human histone methyltransferase NSD2; inhibition, % at 12.5 µM; NSD2 peptide methylation, AlphaScreen, 120 min; 0.54% of 310,000 active; O96028; in the data active = inhibition above about 50%
# TDP2 confirm: human TDP2 inhibition, confirmation. recombinant human TDP2, absorbance read-out. inhibition, % at 12.8 µM. 22% of 1,100 active. AID 743263. shares compounds with TDP2 absorb; in the data active = inhibition above about 25%;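 note: 0% = vehicle with enzyme and 100% = no enzyme buffer only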
# IN multimer act: activates HIV-1 integrase multimerization in LEDGF counter-screen | shares compounds with LEDGF integ inh | TR-FRET HIV-1 integrase multimerization, biochemical | activation, % at 7.7 µM | 17% of 2,000 active | AID 1053131; in the data active = activation above about 8.9%
# TR-FRET interf: optically interferes with TR-FRET readout in LEDGF counter-screen | shares compounds with LEDGF integ inh | TR-FRET optical interference counterscreen, HIV-1 IN multimerization | inhibition, % at 7.7 µM | 2,000 tested, under 10 active;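 active = inhibition above the mean over all tested compounds plus 3 SD, which no compound reached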;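 note: 0% = integrase with antibodies and DMSO and 100% = antibodies without integrase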
# IN-LEDGF confirm: LEDGF/p75-dependent HIV-1 integration inhibition, confirmation; shares compounds with LEDGF integ inh; TR-FRET LEDGF/p75-dependent HIV-1 integration, biochemical; inhibition, % at 3.7 µM; 36% of 2,000 active; in the data active = inhibition above about 14%
# Active calls of the source: *; / = not tested or not shown.
SMILES,LEDGF integ inh,Casp6 inh,UHRF1 MBD2 ctr,TDP2 absorb,MBD2 DNA inh,NSD2 HMT inh,TDP2 confirm,IN multimer act,TR-FRET interf,IN-LEDGF confirm
CCOC(=O)c1cc2c(=Cc3ccc(N(C)C)cc3)c3ccccc3n2[n+]1C,21*,97*,30*,52*,2,37,56*,20*,-73,54*
COc1ccc(S(=O)(=O)N(C)C[C@@H]2OCCCC[C@@H](C)Oc3ccc(NS(=O)(=O)c4cn(C)cn4)cc3C(=O)N([C@H](C)CO)C[C@@H]2C)cc1,/,2,/,/,/,/,/,/,/,/
Cc1nnc(N/N=C/c2ccc(Br)cc2)n1N,47*,0,8,74*,2,-2,6,0,-1,-3
CCCCC(=Nc1ccc(N)cc1)C1=C(O)C(C(=O)OC)C(C)(C)CC1=O (configuration not stated),46*,/,13,60*,-6,1,17,19*,-67,4
CC(=O)N(/N=C1\Sc2ccccc2C1=O)c1cccc(C)c1,22*,/,-11,69*,-6,40,53*,-1,3,51*
Cc1ccc(C2C(C#N)=C(N)Oc3cc4c(cc32)OCO4)cc1 (configuration not stated),7,/,2,-6,0,1,/,/,/,/
CN(C)CC(=O)Nc1ccc2c(c1)[C@@H]1C[C@@H](CC(=O)NC3CCCC3)O[C@H](CO)[C@@H]1O2,/,-2,/,/,/,/,/,/,/,/
CCc1nnc(N/N=C/c2ccccc2Cl)n1N,46*,/,9,61*,-4,-1,-2,0,-1,-1
CC(C)C1NC2(C(=O)c3ccccc3C2=O)C2C(=O)N(c3ccc(F)cc3)C(=O)C12 (configuration not stated),39*,/,0,40*,-3,-5,2,2,-6,-1
COc1ccc(/C=N/Nc2nnc(C)n2N)cc1OC(C)=O,32*,7,8,42*,-5,-3,9,1,-3,3
O=[N+]([O-])c1cc([N+](=O)[O-])c2nonc2c1Nc1ccc(O)cc1,15*,24,-3,25*,-13,38,7,6,-20,3
CCc1nnc(N/N=C/c2ccccc2F)n1N,58*,5,8,66*,1,3,4,0,2,0
CCOC(=O)c1oc2c(C)c(O)ccc2c(=O)c1-c1nncn1-c1ccccc1,-1,/,-3,5,-1,1,/,/,/,/
Cc1cc(Br)cc(C=Nc2ccc(N3CCOCC3)cc2)c1O,26*,-1,0,34*,-4,-2,-8,3,-13,17*
O=C(CN1CCN(c2ccccc2)CC1)NCc1ccc(F)cc1,0,0,4,-5,4,2,/,/,/,/
CCOc1cccc(-c2cc(=O)[nH][nH]2)c1,29*,/,0,45*,2,6,10,2,-6,4
CCCN(C(=O)c1cc(-c2ccco2)nc2ccccc12)c1c(N)n(Cc2ccccc2)c(=O)[nH]c1=O,6,18,13,1,6,1,/,/,/,/
CCC(Cc1ccccc1)NC(=O)/C=C/c1ccco1 (configuration not stated),1,12,-1,10,1,3,/,/,/,/
NC(=O)C1CCCN(CC(O)COCc2ccc(Cl)cc2)C1 (configuration not stated),78*,-3,-3,28*,1,-1,2,1,-2,-2
CN1[C@@H]2Cn3c(ccc(-c4ccccc4)c3=O)[C@H]1[C@@H](C(=O)Nc1nccs1)[C@@H]2CO,/,-3,/,/,/,/,/,/,/,/
